≈ marks a conversion by molar mass, not a printed value.
How the values were obtained:
[1] = tested on: Escherichia coli; assay: Antimicrobial activity against Escherichia coli DSM 1103 after 22 hrs by resazurin dye based spectrophotometry; assay type: functional; conditions: DSM 1103, 22 h
How it was run: (§1)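 2-fold broth microdilution in Mueller–Hinton medium; peptide stocks 1024 μg/mL in 50% ethanol. Exponential-phase cultures diluted to OD550 0.2, then 1:100 (B. subtilis) or 1:1000 (E. coli), giving 5 × 10^5 CFU/mL per well. Incubated 22 h, 37 °C, static; then resazurin (0.2 mg/mL solution) added for 2 h at 37 °C, read visually and spectrophotometrically. Tested in both photoforms.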

[2] = tested on: HeLa; assay: Cytotoxicity against human HeLa cells assessed as reduction in cell viability after 24 hrs by MTT assay; assay type: functional, cell-based
How it was run: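 HeLa cells seeded at about 5 × 10^4 cells/mL in DMEM with 10% FBS, 2 mM glutamine, gentamicin; 24 h adaptation (37 °C, 5% CO2), then 24 h peptide exposure. MTT 4 h, formazan in DMSO read at 570 nm. 2-fold series 256–0.5 (open) or 512–1 μg/mL (closed), four repetitions; IC50 extrapolated from killing curves. Closed form handled in dim light.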

[3] = Therapeutic index, ratio of HC50 for human RBC to MIC for Bacillus subtilis DSM 347; assay type: toxicity; conditions: human red blood cells versus Bacillus subtilis DSM 347
How it was run: (§2)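 Ratio of HC50 (RBC) to HeLa IC50 or to MIC against B. subtilis or E. coli; values measured in mg/mL and recalculated to μM, 2-fold dilution without curve fitting, accuracy within a factor of 2.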

[4] = Therapeutic index, ratio of HC50 for human RBC to MIC for Escherichia coli DSM 1103; assay type: toxicity; conditions: human red blood cells versus Escherichia coli DSM 1103; how it was run: as §2
[5] = tested on: Bacillus subtilis; assay: Antimicrobial activity against Bacillus subtilis DSM 347 after 22 hrs by resazurin dye based spectrophotometry; assay type: functional; conditions: DSM 347, 22 h; how it was run: as §1
[6] = Selective ratio of HC50 for human RBC to IC50 for human HeLa cells; assay type: toxicity; conditions: human red blood cells versus HeLa cells; how it was run: as §2
[7] = Hemolytic activity against human RBC assessed as hemolysis after 30 mins by colorimetric method; assay type: ADME, cell-based, Erythrocyte; conditions: human red blood cells (erythrocytes)
How it was run: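 Human erythrocytes washed twice in isotonic 172 mM Tris-HCl, pH 7.6; peptides dissolved in DMSO, diluted in buffer, two independent 10-step 2-fold series from 256 or 192 μg/mL. HC50 extrapolated as 50% hemolysis concentration.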

SMILES | MIC [1] | IC50 [2] | selectivity ratio [3] | selectivity ratio [4] | MIC [5] | selectivity ratio [6] | HC50 at 0.5 h [7]
CC(C)C[C@@H]1NC(=O)[C@H](CCCNC(=N)N)NC(=O)[C@H](C(C)C)NC(=O)C2=CC3=C4CCCC4=C4C=C(S[C@]4(C)[C@@]3(C)S2)C(=O)[C@H]2CCCN2C(=O)[C@H](CC(C)C)NC(=O)[C@H](CCCNC(=N)N)NC(=O)[C@H](C(C)C)NC(=O)[C@@H]2CCCN2C(=O)[C@@H](Cc2ccccc2)NC1=O | 94 µM (≈ 128 µg/mL) | 35 µM | 1.7 | 0.1 | 6 µM (≈ 8.19 µg/mL) | 0.3 | 10 µM
CC(C)C[C@@H]1NC(=O)[C@H](CCCCN)NC(=O)[C@H](C(C)C)NC(=O)C2=CC3=C4CCCC4=C4C=C(S[C@]4(C)[C@@]3(C)S2)C(=O)[C@H]2CCCN2C(=O)[C@H](C(C)C)NC(=O)[C@H](CCCCN)NC(=O)[C@H](C(C)C)NC(=O)[C@H](CC(C)C)NC(=O)[C@@H](CCCCN)NC(=O)[C@@H]2CCCN2C(=O)[C@@H](Cc2ccccc2)NC(=O)[C@H](C(C)C)NC(=O)[C@H](CCCCN)NC1=O | 73 µM (≈ 129 µg/mL) | 18 µM | 7 | 0.2 | 2 µM (≈ 3.53 µg/mL) | 0.8 | 14 µM
Cc1sc2cc1C1=C(CCC1)c1cc(sc1C)C(=O)[C@H]1CCCN1C(=O)[C@H](C)NC(=O)[C@H](CCCN)NC(=O)[C@H](C(C)C)NC(=O)[C@@H]1CCCN1C(=O)[C@@H](Cc1ccccc1)NC(=O)[C@H](CC(C)C)NC(=O)[C@H](CCCN)NC(=O)[C@H](C)NC2=O | 106 µM (≈ 128 µg/mL) | 40 µM | 12.4 | 0.8 | 7 µM (≈ 8.47 µg/mL) | 2.2 | 87 µM
CC(C)C[C@@H]1NC(=O)[C@H](CCCN)NC(=O)[C@H](CCCN)NC(=O)C2=CC3=C4CCCC4=C4C=C(S[C@]4(C)[C@@]3(C)S2)C(=O)[C@H]2CCCN2C(=O)[C@H](CC(C)C)NC(=O)[C@H](CCCN)NC(=O)[C@H](C(C)C)NC(=O)[C@@H]2CCCN2C(=O)[C@@H](Cc2ccccc2)NC1=O | 12 µM (≈ 15.5 µg/mL) | 12 µM | 5.7 | 1.4 | 3 µM (≈ 3.89 µg/mL) | 1.4 | 17 µM
CC(C)C[C@@H]1NC(=O)C2=CC3=C4CCCC4=C4C=C(S[C@]4(C)[C@@]3(C)S2)C(=O)[C@H]2CCCN2C(=O)[C@H](C(C)C)NC(=O)[C@H](CCCCN)NC(=O)[C@H](CC(C)C)NC(=O)[C@H](CCCCN)NC(=O)[C@@H]2CCCN2C(=O)[C@@H](Cc2ccccc2)NC(=O)[C@H](CCCCN)NC(=O)[C@H](C(C)C)NC(=O)[C@H](CCCCN)NC1=O | 164 µM (≈ 257 µg/mL) | 82 µM | 8.2 | 0.5 | 10 µM (≈ 15.7 µg/mL) | 1 | 82 µM
Cc1sc2cc1C1=C(CCC1)c1cc(sc1C)C(=O)[C@H]1CCCN1C(=O)[C@H](CC(C)C)NC(=O)[C@H](CCCN)NC(=O)[C@H](C(C)C)NC(=O)[C@@H]1CCCN1C(=O)[C@@H](Cc1ccccc1)NC(=O)[C@H](CC(C)C)NC(=O)[C@H](CCCN)NC(=O)[C@H](CCCN)NC2=O | 25 µM (≈ 32.4 µg/mL) | 6 µM | 6 | 0.5 | 2 µM (≈ 2.59 µg/mL) | 2 | 12 µM
CC(C)C[C@@H]1NC(=O)[C@H](CCCN)NC(=O)[C@H](C)NC(=O)C2=CC3=C4CCCC4=C4C=C(S[C@]4(C)[C@@]3(C)S2)C(=O)[C@H]2CCCN2C(=O)[C@H](C)NC(=O)[C@H](CCCN)NC(=O)[C@H](C(C)C)NC(=O)[C@@H]2CCCN2C(=O)[C@@H](Cc2ccccc2)NC1=O | 212 µM (≈ 257 µg/mL) | 106 µM | 4.4 | 0.8 | 40 µM (≈ 48.4 µg/mL) | 1.7 | 175 µM
Cc1sc2cc1C1=C(CCC1)c1cc(sc1C)C(=O)[C@H]1CCCN1C(=O)[C@H](CC(C)C)NC(=O)[C@H](CCCCN)NC(=O)[C@H](C(C)C)NC(=O)[C@H](CCCCN)N(C)C(=O)[C@@H](Cc1ccccc1)NC(=O)[C@H](CC(C)C)NC(=O)[C@H](CCCCN)NC(=O)[C@H](C(C)C)NC2=O | 47 µM (≈ 63.6 µg/mL) | 3 µM | 1.3 | 0.1 | 3 µM (≈ 4.06 µg/mL) | 1.3 | 4 µM
Cc1sc2cc1C1=C(CCC1)c1cc(sc1C)C(=O)[C@H]1CCCN1C(=O)[C@H](CC(C)C)NC(=O)[C@H](CCCNC(=N)N)NC(=O)[C@H](C(C)C)NC(=O)[C@@H]1CCCN1C(=O)[C@@H](Cc1ccccc1)NC(=O)[C@H](CC(C)C)NC(=O)[C@H](CCCNC(=N)N)NC(=O)[C@H](C(C)C)NC2=O | 35 µM (≈ 47.8 µg/mL) | 4 µM | 0.7 | 0.1 | 3 µM (≈ 4.09 µg/mL) | 0.5 | 2 µM
Cc1sc2cc1C1=C(CCC1)c1cc(sc1C)C(=O)[C@H]1CCCN1C(=O)[C@H](C(C)C)NC(=O)[C@H](CCCCN)NC(=O)[C@H](C(C)C)NC(=O)[C@H](CC(C)C)NC(=O)[C@@H](CCCCN)NC(=O)[C@@H]1CCCN1C(=O)[C@@H](Cc1ccccc1)NC(=O)[C@H](C(C)C)NC(=O)[C@H](CCCCN)NC(=O)[C@H](CC(C)C)NC(=O)[C@H](CCCCN)NC(=O)[C@H](C(C)C)NC2=O | 9 µM (≈ 15.9 µg/mL) | 3 µM | 1 | 0.1 | 1 µM (≈ 1.76 µg/mL) | 0.3 | 1 µM
Cc1sc2cc1C1=C(CCC1)c1cc(sc1C)C(=O)[C@H]1CCCN1C(=O)[C@H](CC(C)C)NC(=O)[C@H](CCCCN)NC(=O)[C@H](C(C)C)NC(=O)[C@H](CCCCN)NC(=O)[C@H](CC(C)C)NC(=O)[C@H](CCCCN)N(C)C(=O)[C@@H](Cc1ccccc1)NC(=O)[C@H](C(C)C)NC(=O)[C@H](CCCCN)NC(=O)[C@H](CC(C)C)NC(=O)[C@H](CCCCN)NC(=O)[C@H](C(C)C)NC2=O | 18 µM (≈ 32.8 µg/mL) | 2 µM | 0.3 | 0.1 | 4 µM (≈ 7.29 µg/mL) | 0.5 | < 1 µM
CC(C)C[C@@H]1NC(=O)[C@H](CCCCN)NC(=O)[C@H](C(C)C)NC(=O)C2=CC3=C4CCCC4=C4C=C(S[C@]4(C)[C@@]3(C)S2)C(=O)[C@H]2CCCN2C(=O)[C@H](CC(C)C)NC(=O)[C@H](CCCCN)NC(=O)[C@H](C(C)C)NC(=O)[C@H](CCCCN)N(C)C(=O)[C@@H](Cc2ccccc2)NC1=O | 95 µM (≈ 129 µg/mL) | 24 µM | 7.3 | 0.2 | 3 µM (≈ 4.06 µg/mL) | 0.9 | 22 µM
CC(C)[C@@H]1NC(=O)C2=CC3=C4CCCC4=C4C=C(S[C@]4(C)[C@@]3(C)S2)C(=O)[C@H]2CCCN2C(=O)[C@H](Cc2ccc(O)cc2)NC(=O)[C@H](CCCN)NC(=O)[C@H](C(C)C)NC(=O)[C@@H]2CCCN2C(=O)[C@@H](Cc2ccccc2)NC(=O)[C@H](Cc2ccc(O)cc2)NC(=O)[C@H](CCCN)NC1=O | 92 µM (≈ 127 µg/mL) | 137 µM | 3.7 | 0.1 | 3 µM (≈ 4.14 µg/mL) | 0.1 | 11 µM
CC(C)C[C@@H]1NC(=O)[C@H](CCCCN)NC(=O)[C@H](C(C)C)NC(=O)C2=CC3=C4CCCC4=C4C=C(S[C@]4(C)[C@@]3(C)S2)C(=O)[C@H]2CCCN2C(=O)[C@H](CC(C)C)NC(=O)[C@H](CCCCN)NC(=O)[C@H](C(C)C)NC(=O)[C@H](CCCCN)NC(=O)[C@H](CC(C)C)NC(=O)[C@@H]2CCCN2C(=O)[C@@H](Cc2ccccc2)NC(=O)[C@H](C(C)C)NC(=O)[C@H](CCCCN)NC1=O | 36 µM (≈ 64 µg/mL) | 28 µM | 37 | 1 | 1 µM (≈ 1.78 µg/mL) | 1.3 | 37 µM
CC(C)C[C@@H]1NC(=O)[C@H](CCCN)NC(=O)[C@H](C(C)C)NC(=O)C2=CC3=C4CCCC4=C4C=C(S[C@]4(C)[C@@]3(C)S2)C(=O)[C@H]2CCCN2C(=O)[C@H](C)NC(=O)[C@H](CCCN)NC(=O)[C@H](C(C)C)NC(=O)[C@@H]2CCCN2C(=O)[C@@H](Cc2ccccc2)NC1=O | 207 µM (≈ 256 µg/mL) | 39 µM | 3.5 | 0.2 | 13 µM (≈ 16.1 µg/mL) | 1.2 | 45 µM
CC(C)C[C@@H]1NC(=O)[C@H](CCCCN)NC(=O)[C@H](C(C)C)NC(=O)C2=CC3=C4CCCC4=C4C=C(S[C@]4(C)[C@@]3(C)S2)C(=O)[C@H]2CCCN2C(=O)[C@H](CC(C)C)NC(=O)[C@H](CCCCN)NC(=O)[C@H](C(C)C)NC(=O)[C@H](CCCCN)NC(=O)[C@H](CC(C)C)NC(=O)[C@H](CCCCN)N(C)C(=O)[C@@H](Cc2ccccc2)NC(=O)[C@H](C(C)C)NC(=O)[C@H](CCCCN)NC1=O | 9 µM (≈ 16.4 µg/mL) | 18 µM | 9 | 1 | 1 µM (≈ 1.82 µg/mL) | 0.5 | 9 µM

— ChEMBL document CHEMBL4257585, “Structure-Activity Relationships of Photoswitchable Diarylethene-Based β-Hairpin Peptides as Membranolytic Antimicrobial and Anticancer Agents” (J Med Chem, 2018)
